Published values pooled from the literature.
Each line is one published result; the experiments were not run side by side.

CNS(=O)(=O)c1ccc(Nc2ncc(C(F)(F)F)c([C@H]3CC[C@@](C)(O)CC3)n2)c(C)c1  Vd (rat, plasma; intravenous, 2 mg/kg): 1 L/kg
CC(C)n1ncc2c(C(=O)NCC3(C)CNC3)cc(C3CC3)nc21  scaled CLint (metabolic stability; mouse, liver microsomes): < 38 mL/min/kg
O=c1c2ccc(OCc3ccc(C(F)(F)F)cc3)cc2[nH]c2cc(Cl)cc(F)c12  microsomal CLint (metabolic stability; mouse, liver microsomes; 1 µM, pH 7.4): 6.76 µL/min/mg
Cc1cc(S(=O)(=O)NC2CC(N3CCN(CC4CCN(c5ccc6c(c5F)n(C)c(=O)n6C5CCC(=O)NC5=O)CC4)CC3)C2)ccc1Nc1ncc(C(F)(F)F)c(N2CCCC(C)(O)C2)n1 (centres unmarked)  Vd (rat, plasma; intravenous, 2 mg/kg): 18 L/kg
CCC(F)(F)c1cc(N2C(=O)NC(C)(C)C2=O)ccc1F  microsomal CLint (metabolic stability; mouse, liver microsomes): 7 µL/min/mg
CCCN(CCC)CCOc1ccc2c(=O)c3c([nH]c2c1)CCCC3  microsomal CLint (metabolic stability; mouse, liver microsomes; 1 µM, pH 7.4): 51.9 µL/min/mg
CC1(C)NC(=O)N(c2ccc(F)c(S(C)(=O)=O)c2)C1=O  microsomal CLint (metabolic stability; mouse, liver microsomes): < 7 µL/min/mg
Cc1cc(S(=O)(=O)N[C@]2(C)C[C@H](N3CCN(CC4CCN(c5ccc6c(c5F)n(C)c(=O)n6C5CCC(=O)NC5=O)CC4)CC3)C2)ccc1Nc1ncc(C(F)(F)F)c(N2CCC[C@](C)(O)C2)n1 (some centres unmarked)  Vd (rat, plasma; intravenous, 2 mg/kg): 42 L/kg
O=c1c2ccc(OCc3cccc(C(F)(F)F)c3)cc2[nH]c2ccc(Cl)c(F)c12  microsomal CLint (metabolic stability; mouse, liver microsomes; 1 µM, pH 7.4): 0.59 µL/min/mg
CC(C)n1ncc2c(C(=O)NCC3(F)CNC3)cc(C3CC3)nc21  scaled CLint (metabolic stability; mouse, liver microsomes): 78.2 mL/min/kg
CNS(=O)(=O)c1ccc(Nc2ncc3cc(Cl)c(=O)n(C4CCCC4)c3n2)c(C)c1  Vd (rat, plasma; intravenous, 2 mg/kg): 4 L/kg
CC(C)c1cc(C(=O)NCCN)c2cnn(C(C)C)c2n1  scaled CLint (metabolic stability; mouse, liver microsomes): < 38 mL/min/kg
O=c1c2ccc(Oc3cccc(OC(F)(F)F)c3)cc2[nH]c2cc(Cl)cc(F)c12  microsomal CLint (metabolic stability; mouse, liver microsomes; 1 µM, pH 7.4): 24.3 µL/min/mg
C[C@H]1Oc2cc(cnc2N)-c2c(nn(C)c2C#N)CN(C)C(=O)c2ccc(F)cc21  Vd/F (male Sprague-Dawley rat, plasma; oral, 5 mg/kg, single dose): 20 L/kg
